High-throughput results (PubChem)
MrgX1 ag = activates human MrgX1 receptor signaling; Q96LB2; MrgX1-HEK293 cells, Fluo-4 calcium fluorescence, agonist mode; active compounds read high; B-score at 10 µM; 310,000 compounds, 0.44% hits; AID 588627;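 active = calcium response B-score plate-corrected fluorescence ratio at least 3 library SD, with starting fluorescence B-score inside 5 SD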
Target sequence (Q96LB2 whole entry, looked up): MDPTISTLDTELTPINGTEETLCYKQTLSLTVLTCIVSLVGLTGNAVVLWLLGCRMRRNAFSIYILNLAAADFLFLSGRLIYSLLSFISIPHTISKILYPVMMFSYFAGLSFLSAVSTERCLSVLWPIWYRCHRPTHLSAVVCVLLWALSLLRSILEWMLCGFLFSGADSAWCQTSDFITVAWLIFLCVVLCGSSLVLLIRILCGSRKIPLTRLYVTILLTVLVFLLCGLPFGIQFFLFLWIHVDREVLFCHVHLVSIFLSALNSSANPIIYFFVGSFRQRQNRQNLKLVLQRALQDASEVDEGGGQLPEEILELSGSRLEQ
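Material: MrgX1-expressing HEK293 cells / Dosing: compound as first of three additions / Incubation: overnight seeding, then 1 h dark dye loading / Signal: Fluo-4 NW calcium fluorescence / Evaluation: B-scored fluorescence response ratio / Benchmarks: positive and negative control wells on each plate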
RGS4 act = potentiators or activators of RGS4 | AID 463111 | 310,000 compounds, 0.92% hits | B-score at 10 µM | HEK293 M3R/inducible RGS4, carbachol calcium flux Fluo4; active compounds read low;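 active = B-score of the integrated calcium signal more than 4 SD below the library mean, with starting fluorescence not abnormally high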;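 also: negative B-score means reduced calcium response which marks RGS4 activation or potentiation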
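Material: M3R-expressing HEK293 line, RGS4 induced by doxycycline | Schedule: Overnight RGS4 induction, 30 min dye load 37 °C, 20 min compound RT | Measured by: Fluo4 fluorescence kinetic imaging of calcium | Read-out: Integrated calcium ratio converted to B score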
RGS4 inh = human RGS4 inhibition; P49798; HEK293 M3R/RGS4 inducible, Fluo-4 calcium flux; active compounds read high; triggered by carbachol at its EC20; B-score at 10 µM; 310,000 compounds, 0.45% hits; AID 463165;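 active = B-score, a plate-corrected calcium signal, over three deviations above library mean, with baseline fluorescence within five deviations of library mean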;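 also: RGS4 expression induced by doxycycline in cells with stable M3 receptor; B-score is computed from the integrated fluorescence ratio over baseline after carbachol; higher B-score means a larger calcium signal and so more RGS4 inhibition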
MrgX1 PAM = human MrgX1 positive allosteric modulation, primary screen. Q96LB2. MrgX1-HEK293, Fluo-4 calcium flux, FDSS; active compounds read high. B-score at 10 µM. 310,000 compounds, 0.63% hits. AID 588675;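 active = plate-corrected calcium response at least 3 library SD above typical, normal starting fluorescence, not activating the receptor alone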;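 also: compound read alongside a low EC10 to EC30 dose of BAM8-22 agonist; peak minus trough fluorescence over baseline measured at the second addition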
MrgX1 antagonist = human MrgX1 receptor antagonism, primary screen | MRGX1-HEK293 calcium flux, Fluo-4, BAM8-22 antagonism; active compounds read low | B-score at 10 µM | 310,000 compounds, 1.3% hits | AID 588676;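 active = calcium-response B-score plate-corrected more than 3 library SD below zero, starting fluorescence within 5 deviations, no agonist response on first addition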;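 also: peak minus trough fluorescence over baseline after final BAM8-22 challenge near maximal dose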
MrgX1 ag confirm = confirmation of human MrgX1 receptor agonists | shares compounds with MrgX1 ag | MrgX1-HEK293, Fluo-4 calcium fluorescence, FDSS | activation, % at 10 µM | 600 compounds, 78% hits;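 active = calcium signal rise, corrected for plate position, at least 3 library SD high, with starting brightness within 5 such deviations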
HEK293 Ca flux = MrgX1 antagonist counter-screen hit in parental HEK293 cells; 4,000 compounds, 2% hits; shares compounds with MrgX1 antagonist; Fluo-4 calcium fluorescence, FDSS; fluorescence ratio F(max-min)/F0 at 10 µM;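 active = duplicate-averaged calcium fluorescence ratio at least three times the standard deviation of buffer wells, a nonspecific response in parental cells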
HEK293 Ca counter = MrgX1 allosteric activator counter-screen hit in parental HEK293 cells | fluorescence ratio F(max-min)/F0 at 10 µM | parental HEK293 calcium flux, Fluo-4 fluorescence ratio; active compounds read high | 4,000 compounds, 0.4% hits | shares compounds with MrgX1 antagonist;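 active = calcium fluorescence ratio, averaged over duplicates, at least 3 SD of the buffer-well ratio, meaning a nonspecific response in receptor-free cells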;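 also: untransfected parental HEK293 lacking MrgX1 used as counterscreen for MrgX1 allosteric activators; fluorescence change taken during the second addition on a kinetic imager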
HEK293 Ca cntr2 = activity in parental HEK293 cells lacking MrgX1 receptor. shares compounds with MrgX1 antagonist. Fluo-4 calcium fluorescence (FDSS); active compounds read high. fluorescence ratio F(max-min)/F0 at 10 µM. 4,000 compounds, 8.7% hits. AID 624115;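 active = calcium fluorescence ratio at least three times the spread of buffer wells, meaning a non-specific response in parental cells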
An asterisk follows results filed as active; i = inactive; . = no result shown. This is a sample that favours compounds with a hit; in the whole collection about 3.5% have one here.

SMILES	MrgX1 ag	RGS4 act	RGS4 inh	MrgX1 PAM	MrgX1 antagonist	MrgX1 ag confirm	HEK293 Ca flux	HEK293 Ca counter	HEK293 Ca cntr2
Cc1cc2nc3ccc(N(C)C)cc3nc2cc1N	26*	i	i	i	i	259%*	i	i	i
Cc1ccc(C(=O)NCCC(=O)N2CCCC2)cc1	i	i	i	i	i	.	.	.	.
O=c1c2cc(Br)ccc2nc(-c2cccc(C(F)(F)F)c2)n1O	119*	i	i	i	i	620%*	i	i	144*
Cc1nnc(NC(=O)c2cc(S(=O)(=O)N3CCCCC3)ccc2Cl)s1	i	i	i	i	i	.	.	.	.
[N-]=[N+]=NCCN1CCN(CCc2ccccc2)CCC1=O	i	i	i	i	i	.	.	.	.
Cc1ccc(-c2csc(N=C(N)N)n2)c(C)c1	76*	i	i	i	i	104%*	i	i	i
OCCC1CN(Cc2cc(F)ccc2-n2cccn2)CCN1C1CCCC1 (centres undefined)	i	i	i	i	i	.	.	.	.
Cc1cc(N2CCC(C)CC2)nc(NCc2ccccc2)n1	46*	-7*	i	i	i	148%*	i	i	i
Cc1ccc(CNc2ccc3c(c2)ncn3C(C)C)cc1	33*	i	i	i	i	352%*	i	i	80*
S=c1[nH]nc(COc2ccccc2)n1Cc1ccccc1	i	i	i	i	i	.	.	.	.
COc1ccc2c(c1)cc1n2CCN=C1N	31*	i	i	i	i	138%*	i	i	i
Cc1cccc(N2CCN(C(=O)c3ccc4c(c3)OCCO4)CC2)c1C	i	i	i	i	i	.	.	.	.
CC(=O)NCCN=C(C)c1sc2ccccc2c1O	i	i	i	i	i	.	.	.	.
O=C(N/N=C/c1ccncc1)c1cccc(S(=O)(=O)Nc2ccc(Cl)cc2)c1	i	i	i	i	i	.	.	.	.
COc1ccc(C(CCN(Cc2ccc(OC)c(OC)c2)C(C)=O)c2ccccc2)cc1 (centres undefined)	i	i	i	i	i	.	.	.	.
O=c1c2ccccc2sc2ccc(NCCCN3CCOCC3)cc12	34*	i	i	i	i	324%*	i	i	107*
CC(=O)COc1cc(C)cc2oc(=O)cc(-c3ccccc3)c12	i	i	i	i	i	.	.	.	.
COc1ccc(C(C)=O)cc1CSC(=N)N	47*	i	i	i	i	240%*	i	i	i
CCn1c(=O)c(C(=O)NNC(=O)c2ccccc2Cl)c(O)c2ccccc21	105*	i	i	i	i	322%*	i	i	78*
Cc1[nH]c2ccccc2c1C1(O)C(=O)N(C(C)C)c2ccccc21 (centres undefined)	i	i	i	i	i	.	.	.	.
NNC(=S)Nc1ccc(C(F)(F)F)cc1Cl	i	i	i	i	i	.	.	.	.
CN(C)S(=O)(=O)c1cccc(-n2sc3ccccc3c2=O)c1	37*	.	.	i	i	225%*	i	i	50*
Cc1nc(NC(=O)CSc2nnc(N)s2)c(Cl)cc1Cl	i	i	i	i	i	.	.	.	.
Cc1ccc(-n2c(CCC(=O)O)ccc2-c2cccs2)cc1C	29*	i	i	i	i	216%*	i	i	i
O=C(Nc1nnc(-c2cccs2)o1)c1cccc(C(F)(F)F)c1	75*	i	i	i	i	498%*	i	i	96*
